Measurements published in ChEMBL document CHEMBL5724801, “EUbOPEN Chemogenomics Library - Multiplex” (2024).
Where “and” joins values, the source holds several entries; their conditions need not be identical. Equal values may be shown once.

System: HEK-293T
Assay: Multiplex assay against HEK293T
Type: toxicity, cell-based
Settings: human
In short: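 On a CQ1 microscope at 37°C and 5% CO2, live cells were imaged after compound addition. They had been stained at seeding with Hoechst33342, BioTracker Green Microtubule Cytoskeleton Dye, MitoTracker Red and Annexin V Alexa Fluor 680. CellPathfinder machine-learning gating assigned cells to Hoechst high-intensity objects or normal cells, normal cells to healthy, pyknosed or fragmented nuclei, and pyknosed cells to mitotic or apoptotic. Tubulin, mitochondrial-mass and membrane-permeability phenotypes are per cents of healthy-nucleus cells.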

[1] = 12 h, 1 µM, compound concentration 1 uM
[2] = 12 h, 10 µM, compound concentration 10 uM
[3] = 24 h, 1 µM, compound concentration 1 uM
[4] = 24 h, 10 µM, compound concentration 10 uM
[5] = 48 h, 1 µM, compound concentration 1 uM
[6] = 48 h, 10 µM, compound concentration 10 uM

With `O=C(Nc1cc(-c2ccccc2)nn1-c1ccccc1F)c1ccc([N+](=O)[O-])cc1` the “Population Apoptotic (%)” value [1] was 33% and 37%, the “Population Fragmented Nuclei (%)” value [1] was 7% and 6% and the “Population Healthy Nuclei (%)” value [1] was 78% and 83%. For the same compound, the “Population Hoechst High Intensity Objects (%)” value [1] was 9% and 6%, the “Population Membrane Permeable-Phenotype (%)” value [1] was 0% and the “Population Mitochondria Different-Phenotype (%)” value [1] was 31% and 48%. The “Population Mitotic Cells (%)” value [1] was 66% and 62%, the “Population Normal (%)” value [1] was 90% and 94% and the “Population Pyknosed Nuclei (%)” value [1] was 13% and 9%. For the same compound, the “Population Tubulin-Different-Phenotype (%)” value [1] was 19%, the “Total Cell Count” value [1] was 402 and 417 and the “Population Apoptotic (%)” value [2] was 37% and 44%. For the same compound, the “Population Fragmented Nuclei (%)” value [2] was 10% and 6%, the “Population Healthy Nuclei (%)” value [2] was 71% and 73% and the “Population Hoechst High Intensity Objects (%)” value [2] was 5% and 6%. For the same compound, the “Population Membrane Permeable-Phenotype (%)” value [2] was 0%, the “Population Mitochondria Different-Phenotype (%)” value [2] was 41% and 65% and the “Population Mitotic Cells (%)” value [2] was 62% and 55%. The “Population Normal (%)” value [2] was 94% and 93%, the “Population Pyknosed Nuclei (%)” value [2] was 17% and 20% and the “Population Tubulin-Different-Phenotype (%)” value [2] was 40% and 45%. The “Total Cell Count” value [2] was 342 and 367, the “Population Apoptotic (%)” value [3] was 33% and 35% and the “Population Fragmented Nuclei (%)” value [3] was 8% and 12%. For the same compound, the “Population Healthy Nuclei (%)” value [3] was 78%, the “Population Hoechst High Intensity Objects (%)” value [3] was 4% and the “Population Membrane Permeable-Phenotype (%)” value [3] was 0% and 1%. The “Population Mitochondria Different-Phenotype (%)” value [3] was 21% and 31%, the “Population Mitotic Cells (%)” value [3] was 66% and 64% and the “Population Normal (%)” value [3] was 95%. For the same compound, the “Population Pyknosed Nuclei (%)” value [3] was 12% and 8%, the “Population Tubulin-Different-Phenotype (%)” value [3] was 17% and 16% and the “Total Cell Count” value [3] was 481 and 530. The “Population Apoptotic (%)” value [4] was 15% and 22%, the “Population Fragmented Nuclei (%)” value [4] was 9% and 7% and the “Population Healthy Nuclei (%)” value [4] was 77% and 83%. The “Population Hoechst High Intensity Objects (%)” value [4] was 2% and 3%, the “Population Membrane Permeable-Phenotype (%)” value [4] was 0% and the “Population Mitochondria Different-Phenotype (%)” value [4] was 35% and 47%. For the same compound, the “Population Mitotic Cells (%)” value [4] was 84% and 77%, the “Population Normal (%)” value [4] was 97% and 96% and the “Population Pyknosed Nuclei (%)” value [4] was 13% and 8%. The “Population Tubulin-Different-Phenotype (%)” value [4] was 35% and 33%, the “Total Cell Count” value [4] was 434 and 482 and the “Population Apoptotic (%)” value [5] was 17% and 33%. For the same compound, the “Population Fragmented Nuclei (%)” value [5] was 13% and 17%, the “Population Healthy Nuclei (%)” value [5] was 79% and 74% and the “Population Hoechst High Intensity Objects (%)” value [5] was 3% and 2%. The “Population Membrane Permeable-Phenotype (%)” value [5] was 2%, the “Population Mitochondria Different-Phenotype (%)” value [5] was 14% and 15% and the “Population Mitotic Cells (%)” value [5] was 82% and 66%. The “Population Normal (%)” value [5] was 96% and 97%, the “Population Pyknosed Nuclei (%)” value [5] was 7% and the “Population Tubulin-Different-Phenotype (%)” value [5] was 9% and 11%. For the same compound, the “Total Cell Count” value [5] was 893 and 799, the “Population Apoptotic (%)” value [6] was 22% and 20% and the “Population Fragmented Nuclei (%)” value [6] was 12% and 15%. For the same compound, the “Population Healthy Nuclei (%)” value [6] was 77%, the “Population Hoechst High Intensity Objects (%)” value [6] was 2% and 3% and the “Population Membrane Permeable-Phenotype (%)” value [6] was 2% and 1%. The “Population Mitochondria Different-Phenotype (%)” value [6] was 19% and 27%, the “Population Mitotic Cells (%)” value [6] was 77% and 79% and the “Population Normal (%)” value [6] was 97% and 96%. For the same compound, the “Population Pyknosed Nuclei (%)” value [6] was 9% and 6%, the “Population Tubulin-Different-Phenotype (%)” value [6] was 23% and 26% and the “Total Cell Count” value [6] was 671 and 666.
With `CN(C)C/C=C/C(=O)Nc1ccc(C(=O)N2CCCC(Nc3ncc(Cl)c(-c4c[nH]c5ccccc45)n3)C2)cc1` (configuration not stated) the “Population Apoptotic (%)” value [1] was 46% and 63%, the “Population Fragmented Nuclei (%)” value [1] was 8% and 6% and the “Population Healthy Nuclei (%)” value [1] was 55% and 64%. The “Population Hoechst High Intensity Objects (%)” value [1] was 30% and 23%, the “Population Membrane Permeable-Phenotype (%)” value [1] was 0% and the “Population Mitochondria Different-Phenotype (%)” value [1] was 87% and 89%. The “Population Mitotic Cells (%)” value [1] was 53% and 36%, the “Population Normal (%)” value [1] was 69% and 76% and the “Population Pyknosed Nuclei (%)” value [1] was 35% and 29%. For the same compound, the “Population Tubulin-Different-Phenotype (%)” value [1] was 69% and 70%, the “Total Cell Count” value [1] was 227 and 231 and the “Population Apoptotic (%)” value [2] was 62% and 77%. For the same compound, the “Population Fragmented Nuclei (%)” value [2] was 12% and 7%, the “Population Healthy Nuclei (%)” value [2] was 57% and 64% and the “Population Hoechst High Intensity Objects (%)” value [2] was 35% and 29%. The “Population Membrane Permeable-Phenotype (%)” value [2] was 0%, the “Population Mitochondria Different-Phenotype (%)” value [2] was 95% and the “Population Mitotic Cells (%)” value [2] was 37% and 22%. The “Population Normal (%)” value [2] was 64% and 70%, the “Population Pyknosed Nuclei (%)” value [2] was 30% and 28% and the “Population Tubulin-Different-Phenotype (%)” value [2] was 79% and 81%. For the same compound, the “Total Cell Count” value [2] was 269 and 181, the “Population Apoptotic (%)” value [3] was 72% and 74% and the “Population Fragmented Nuclei (%)” value [3] was 15% and 9%. The “Population Healthy Nuclei (%)” value [3] was 62% and 67%, the “Population Hoechst High Intensity Objects (%)” value [3] was 27% and 26% and the “Population Membrane Permeable-Phenotype (%)” value [3] was 0%. The “Population Mitochondria Different-Phenotype (%)” value [3] was 85% and 89%, the “Population Mitotic Cells (%)” value [3] was 27% and 25% and the “Population Normal (%)” value [3] was 72% and 73%. For the same compound, the “Population Pyknosed Nuclei (%)” value [3] was 22% and 23%, the “Population Tubulin-Different-Phenotype (%)” value [3] was 74% and 70% and the “Total Cell Count” value [3] was 222 and 207. For the same compound, the “Population Apoptotic (%)” value [4] was 74% and 88%, the “Population Fragmented Nuclei (%)” value [4] was 19% and 10% and the “Population Healthy Nuclei (%)” value [4] was 55% and 68%. For the same compound, the “Population Hoechst High Intensity Objects (%)” value [4] was 49% and 34%, the “Population Membrane Permeable-Phenotype (%)” value [4] was 0% and the “Population Mitochondria Different-Phenotype (%)” value [4] was 96% and 98%. For the same compound, the “Population Mitotic Cells (%)” value [4] was 25% and 11%, the “Population Normal (%)” value [4] was 50% and 65% and the “Population Pyknosed Nuclei (%)” value [4] was 24% and 20%. The “Population Tubulin-Different-Phenotype (%)” value [4] was 52% and 77%, the “Total Cell Count” value [4] was 314 and 197 and the “Population Apoptotic (%)” value [5] was 67% and 81%. The “Population Fragmented Nuclei (%)” value [5] was 16% and 6%, the “Population Healthy Nuclei (%)” value [5] was 59% and 65% and the “Population Hoechst High Intensity Objects (%)” value [5] was 30% and 26%. The “Population Membrane Permeable-Phenotype (%)” value [5] was 0%, the “Population Mitochondria Different-Phenotype (%)” value [5] was 79% and 95% and the “Population Mitotic Cells (%)” value [5] was 32% and 18%. For the same compound, the “Population Normal (%)” value [5] was 69% and 73%, the “Population Pyknosed Nuclei (%)” value [5] was 23% and 27% and the “Population Tubulin-Different-Phenotype (%)” value [5] was 71% and 74%. The “Total Cell Count” value [5] was 239 and 184, the “Population Apoptotic (%)” value [6] was 55% and 80% and the “Population Fragmented Nuclei (%)” value [6] was 62% and 47%. The “Population Healthy Nuclei (%)” value [6] was 14% and 30%, the “Population Hoechst High Intensity Objects (%)” value [6] was 67% and 58% and the “Population Membrane Permeable-Phenotype (%)” value [6] was 0%. For the same compound, the “Population Mitochondria Different-Phenotype (%)” value [6] was 100% and 94%, the “Population Mitotic Cells (%)” value [6] was 44% and 20% and the “Population Normal (%)” value [6] was 32% and 41%. For the same compound, the “Population Pyknosed Nuclei (%)” value [6] was 23% and 21%, the “Population Tubulin-Different-Phenotype (%)” value [6] was 23% and 57% and the “Total Cell Count” value [6] was 361 and 277.
